In test [1] the test system is Candida albicans. Put plainly: Antifungal activity against Candida albicans NCIM 300 at >50 ug/ml after 2 to 3 days by serial plate dilution method. In kind it is functional, organism-based. Put shortly:
(§1)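 For the fungal lawn, a loopful of each strain was suspended in 3 ml normal saline and spread on agar plates. Excess suspension was decanted and the plates were dried 1 h at 37 °C. Wells were punched and labeled. Plates, including a triplicate control, were held at 37 °C for 2–3 days. Zones of inhibition and MIC were recorded against fluconazole as standard.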

Test [2] has as its system Aspergillus niger. Kind of test: Antifungal activity against Aspergillus niger NCIM 617 at >50 ug/ml after 2 to 3 days by serial plate dilution method. It counts as functional, organism-based. In a few lines: as §1
Test [3] deals with Pseudomonas aeruginosa. Put plainly: Antibacterial activity against Pseudomonas aeruginosa ATCC 27853 after 24 hrs by disc diffusion method. In kind it is functional. The conditions noted are these: ATCC 27853, 24 h. In a few lines:
(§2)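 Bacterial strains tested on discs at each concentration, placed in triplicate in nutrient agar seeded with fresh bacteria; incubated 37 °C for 24 h. Ciprofloxacin served as reference, with solvent and growth controls. Zones of inhibition and MICs were recorded.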

Test [4] relates to Aspergillus fumigatus. Kind of test: Antifungal activity against Aspergillus fumigatus NCIM 902 at 10 ug/ml after 2 to 3 days by serial plate dilution method. In kind it is functional. The conditions noted are these: read-out: IZ. Put shortly: as §1
Test [5] relates to Aspergillus flavus. Put plainly: Antifungal activity against Aspergillus flavus NCIM 524 after 2 to 3 days by serial plate dilution method. It counts as functional. In a few lines:
as §1

Test [6] relates to Aspergillus flavus. Kind of test: Antifungal activity against Aspergillus flavus NCIM 524 at 10 ug/ml after 2 to 3 days by serial plate dilution method. In kind it is functional. The following applies: read-out: IZ. In a few lines: as §1
For test [7], the system named is Pseudomonas aeruginosa. Kind of test: Antibacterial activity against Pseudomonas aeruginosa ATCC 27853 at 10 ug/ml after 24 hrs by disc diffusion method. In kind it is functional. The following applies: ATCC 27853, 24 h, read-out: IZ. Put shortly:
as §2

Test [8] deals with Staphylococcus aureus. Kind of test: Antibacterial activity against Staphylococcus aureus ATCC 25923 at after 24 hrs by disc diffusion method. It counts as functional. The following applies: ATCC 25923, 24 h. Put shortly: as §2
For test [9], the system named is Staphylococcus aureus. Kind of test: Antibacterial activity against Staphylococcus aureus ATCC 25923 at 10 ug/ml after 24 hrs by disc diffusion method. The following applies: ATCC 25923, 24 h, read-out: IZ. In kind it is functional. In a few lines: as §2
Test [10] deals with Escherichia coli. Kind of test: Antibacterial activity against Escherichia coli ATCC 25922 after 24 hrs by disc diffusion method. It counts as functional. The conditions noted are these: ATCC 25922, 24 h. In a few lines: as §2
The test system of test [11] is Escherichia coli. Put plainly: Antibacterial activity against Escherichia coli ATCC 25922 at 10 ug/ml after 24 hrs by disc diffusion method. In kind it is functional. The conditions noted are these: ATCC 25922, 24 h, read-out: IZ. Put shortly:
as §2

The test system of test [12] is Bacillus subtilis. Put plainly: Antibacterial activity against Bacillus subtilis ATCC 11774 at 15 ug/ml after 24 hrs by disc diffusion method. It counts as functional. The following applies: ATCC 11774, 24 h, read-out: IZ. Put shortly:
as §2

Test [13] relates to Bacillus subtilis. Kind of test: Antibacterial activity against Bacillus subtilis ATCC 11774 after 24 hrs by disc diffusion method. The following applies: ATCC 11774, 24 h. It counts as functional. Put shortly:
as §2

Test [14] relates to Aspergillus fumigatus. Put plainly: Antifungal activity against Aspergillus fumigatus NCIM 902 after 2 to 3 days by serial plate dilution method. In kind it is functional. In a few lines:
as §1

The subject of test [15] is Pseudomonas aeruginosa. Put plainly: Antibacterial activity against Pseudomonas aeruginosa ATCC 27853 at >50 ug/ml after 24 hrs by disc diffusion method. In kind it is functional, organism-based. In a few lines:
as §2

Test [16] has as its system Staphylococcus aureus. Kind of test: Antibacterial activity against Staphylococcus aureus ATCC 25923 at >50 ug/ml after 24 hrs by disc diffusion method. In kind it is functional, organism-based. In a few lines: as §2
Test [17] has as its system Candida albicans. Kind of test: Antifungal activity against Candida albicans NCIM 300 at 10 ug/ml after 2 to 3 days by serial plate dilution method. It counts as functional. The conditions noted are these: read-out: IZ. In a few lines:
as §1

Test [18] relates to Aspergillus niger. Put plainly: Antifungal activity against Aspergillus niger NCIM 617 after 2 to 3 days by serial plate dilution method. In kind it is functional. Put shortly:
as §1

Test [19] has as its system Aspergillus niger. Kind of test: Antifungal activity against Aspergillus niger NCIM 617 at 10 ug/ml after 2 to 3 days by serial plate dilution method. In kind it is functional. The conditions noted are these: read-out: IZ. In a few lines:
as §1

Test [20] concerns Escherichia coli. Kind of test: Antibacterial activity against Escherichia coli ATCC 25922 at >50 ug/ml after 24 hrs by disc diffusion method. It counts as functional, organism-based. In a few lines:
as §2

Test [21] has as its system Candida albicans. Put plainly: Antifungal activity against Candida albicans NCIM 300 after 2 to 3 days by serial plate dilution method. In kind it is functional. Put shortly: as §1

Converted amounts (≈) assume the structure as drawn. The source made the active and inactive calls. The calls are words filed in the database; no cut-off is given here.

Take `CC(=O)c1ccc2c(c1)N(C(=O)CN1C(=O)C=CC1=O)c1ccccc1S2`: the outcome with Candida albicans [1] and with Aspergillus niger [2] was inactive. The MIC in the test with Pseudomonas aeruginosa [3] stood at 15 mg/L (≈ 39.6 µM); in the test with Aspergillus flavus [5] it was 25 mg/L (≈ 66.1 µM); in the test on Staphylococcus aureus [8], 15 mg/L (≈ 39.6 µM); in the test with Escherichia coli [10] it was 20 mg/L (≈ 52.9 µM); in the test on Bacillus subtilis [13], 15 mg/L (≈ 39.6 µM); against Aspergillus fumigatus [14] it was 30 mg/L (≈ 79.3 µM). The zone of inhibition at 10 µg/mL in the test with Aspergillus fumigatus [4] is 16 mm; in the test with Aspergillus flavus [6], 18 mm; with Pseudomonas aeruginosa [7], 17 mm; in the test on Staphylococcus aureus [9], 16 mm; in the test with Escherichia coli [11], 18 mm. Besides, the zone of inhibition at 15 µg/mL in the test on Bacillus subtilis [12] is 16 mm.
As for `O=C1c2ccccc2C(=O)N1CC(=O)N1c2ccccc2Sc2ccc(C(F)(F)F)cc21`, the result in the test with Pseudomonas aeruginosa [15], in the test on Staphylococcus aureus [16] and in the test on Escherichia coli [20] was inactive. Also, the zone of inhibition at 10 µg/mL with Candida albicans [17] turned out to be 21 mm; in the test with Aspergillus fumigatus [4], 18 mm; with Aspergillus flavus [6], 22 mm; in the test on Aspergillus niger [19] it was 21 mm. Also, the MIC against Aspergillus flavus [5] was found to be 10 mg/L (≈ 22 µM); with Aspergillus niger [18], 10 mg/L (≈ 22 µM); against Bacillus subtilis [13], 25 mg/L (≈ 55 µM); against Candida albicans [21] it was 10 mg/L (≈ 22 µM); against Aspergillus fumigatus [14] it was 10 mg/L (≈ 22 µM). For the same molecule, in the test with Bacillus subtilis [12], the zone of inhibition at 15 µg/mL came to 14 mm.

The record behind these values is ChEMBL document CHEMBL1154781, “Synthesis and antimicrobial activity of some new N-acyl substituted phenothiazines” (2009).
